This note sets out measurements from ChEMBL document CHEMBL1123227, “Tricyclic epines. Novel (E)- and (Z)-11H-dibenz[b,e]azepines as potential central nervous system agents. Variation of the basic side chain” (1986).

Type in all cases: functional
The species entered for experiment [1] is Mus musculus. Nature of the experiment: Anticholinergic activity in mice. The essentials: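 Groups of 10 female NMRI mice received a lethal dose of physostigmine (0.825 mg/kg sc). Test substances were given orally 30 min before the physostigmine.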
Experiment [2] is filed under the species Mus musculus. Nature of the experiment: Sedative activity relative with respect to clozapine.
The species entered for experiment [3] is Mus musculus. Nature of the experiment: Anticholinergic activity relative with respect to clozapine.
The species entered for experiment [4] is Mus musculus. Nature of the experiment: Sedative activity in mice.
Experiment [5] is filed under the species Rattus norvegicus. In words: Compound was tested or the anti-tryptamine activity in rats relative with respect to clozapine. The essentials: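 Rats dosed ip 30 min before tryptamine hydrochloride 16 mg/kg iv. Effect means front paw clonic movements absent over 5 min observation after tryptamine. ED50 is the dose preventing the symptom in half the animals (Probit analysis); relative activity referenced to clozapine.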

The species entered for experiment [6] is Rattus norvegicus. In words: Compound was tested or the anti-tryptamine activity in rats. The essentials:
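Rats were challenged with tryptamine hydrochloride (16 mg/kg iv), with test substances given ip 30 min beforehand. Activity was scored as absence of clonic front paw movements over a 5 min observation after tryptamine. ED50 was the dose preventing the symptom in half the animals, determined by Probit analysis.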

For another experiment, the species on record is Oryctolagus cuniculus. Nature of the experiment: Compound was tested for the muscle-relaxing activity in rabbits. The essentials:
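Muscle electrical activity during contraction was recorded and pulses were counted. A 5 s extension was repeated every 1 min. Once pulse counts were constant (control value), the substance was given iv, and post-dose pulses were related to that value. Four to six animals were used per dose. ED50 was the dose halving muscle activity from the initial value.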

For the compound `CN1CCN(C2=Nc3ccc(Cl)cc3/C(=C/C#N)c3ccccc32)CC1`, the 50% effective dose (ED50) in the experiment filed under Mus musculus [1] was found to be 16.1 mg/kg; in the experiment filed under Mus musculus [4], 25.6 mg/kg. The Relative activity stood at 0.19 in the experiment filed under Mus musculus [2] and 0.88 in the experiment filed under Mus musculus [3].
In the same order, the values of `CN(C)CCCNC1=Nc2ccccc2/C(=C/C#N)c2ccccc21` are greater than 46.4 mg/kg, greater than 46.4 mg/kg, less than 0.1 and less than 0.3.
For `CN1CCC(N(C)C2=Nc3ccccc3/C(=C/C#N)c3ccccc32)CC1` the same measures were roughly 31.6 mg/kg, 13.4 mg/kg, 0.35 and 0.45.
Compound `C[N+]1([O-])CCN(C2=Nc3ccccc3/C(=C/C#N)c3ccccc32)CC1` showed an ED50 in the experiment filed under Mus musculus [1] of roughly 100 mg/kg. Besides, the Relative activity is listed as 0.26 in the experiment filed under Mus musculus [2] and 0.14 in the experiment listed under Mus musculus [3].
Regarding `N#C/C=C1/c2ccccc2N=C(NCCN2CCOCC2)c2ccccc21`, the ED50 in the experiment filed under Mus musculus [1] was greater than 100 mg/kg; in the experiment listed under Mus musculus [4], 8.12 mg/kg. Further, the results for the Relative activity in the experiment listed under Mus musculus [2] and in the experiment filed under Mus musculus [3] were 0.58 and less than 0.14, respectively.
In the same order, the values of `CN1CCC(NC2=Nc3ccccc3/C(=C/C#N)c3ccccc32)CC1` are roughly 68.1 mg/kg, greater than 100 mg/kg, less than 0.04 and 0.21.
In the same order, the values of `N#C/C=C1/c2ccccc2N=C(N2CC[N+]([O-])(CCO)CC2)c2ccccc21` are 39 mg/kg, 10.3 mg/kg, 0.46 and 0.36.
For `N#C/C=C1/c2ccccc2N=C(NCCN)c2ccccc21` the same measures were greater than 100 mg/kg, greater than 100 mg/kg, less than 0.04 and less than 0.14.
For `CC1CCN(C2=Nc3ccccc3/C(=C/C#N)c3ccccc32)CC1`, the results for the ED50 in the experiment listed under Mus musculus [1] and in the experiment filed under Mus musculus [4] were greater than 46.4 mg/kg and roughly 68.1 mg/kg, respectively. Moreover, the Relative activity in the experiment listed under Mus musculus [2] was 0.07; in the experiment filed under Mus musculus [3], less than 0.3.
For `CN(C)CCNC1=Nc2ccccc2/C(=C/C#N)c2ccccc21` the same measures were greater than 100 mg/kg, 15.5 mg/kg, 0.31 and less than 0.14.
For `CN(C)CCCOC1=Nc2ccccc2/C(=C/C#N)c2ccccc21` the same measures were 24 mg/kg, greater than 100 mg/kg, less than 0.04 and 0.59.
`Cc1ccc2c(c1)/C(=C/C#N)c1ccccc1C(N1CCN(C)CC1)=N2` registered a Relative activity in the experiment filed under Rattus norvegicus [5] of 0.23. Moreover, the figures for the median effective dose (ED50) in the experiment filed under Rattus norvegicus [6] and in the experiment listed under Oryctolagus cuniculus were roughly 21 mg/kg and roughly 0.1 mg/kg, respectively.
As to `CC1CN(C)CCN1C1=Nc2ccccc2/C(=C/C#N)c2ccccc21` (stereo not drawn), the median effective dose (ED50) in the experiment listed under Mus musculus [1] and in the experiment filed under Mus musculus [4] was roughly 21.5 mg/kg throughout. Also, the results for the Relative activity in the experiment listed under Mus musculus [2] and in the experiment listed under Mus musculus [3] were 0.22 and 0.66, respectively.
With `N#C/C=C1/c2ccccc2N=C(N2CCC(O)CC2)c2ccccc21`, the values for the ED50 in the experiment filed under Mus musculus [1] and in the experiment filed under Mus musculus [4] were greater than 100 mg/kg and greater than 46.4 mg/kg, respectively. Besides, the Relative activity is less than 0.1 in the experiment listed under Mus musculus [2] and less than 0.14 in the experiment filed under Mus musculus [3].
For `CN(C)CCOC1=Nc2ccccc2/C(=C/C#N)c2ccccc21` the same measures were 24.9 mg/kg, 34.8 mg/kg, 0.14 and 0.57.
In the same order, the values of `CN1CCC(OC2=Nc3ccccc3/C(=C/C#N)c3ccccc32)CC1` are greater than 21.5 mg/kg, greater than 21.5 mg/kg, less than 0.22 and less than 0.66.
For `CN(C)CCN(C)C1=Nc2ccccc2/C(=C/C#N)c2ccccc21`, the ED50 was roughly 31.6 mg/kg in the experiment listed under Mus musculus [1] and roughly 14.7 mg/kg in the experiment filed under Mus musculus [4]. Further, the Relative activity in the experiment listed under Mus musculus [2] is 0.32; in the experiment listed under Mus musculus [3], 0.45.
For the compound `CN1CCCCC1COC1=Nc2ccccc2/C(=C/C#N)c2ccccc21` (stereo not drawn), the figures for the ED50 in the experiment listed under Mus musculus [1] and in the experiment listed under Mus musculus [4] were roughly 68.1 mg/kg and 43.6 mg/kg, respectively. In addition, the Relative activity in the experiment listed under Mus musculus [2] amounted to 0.11; in the experiment filed under Mus musculus [3] it was 0.21.
For `C[N+]1([O-])CCCC(COC2=Nc3ccccc3/C(=C/C#N)c3ccccc32)C1` (stereo not drawn) the same measures were greater than 100 mg/kg, greater than 100 mg/kg, less than 0.04 and less than 0.14.
For `N#C/C=C1/c2ccccc2N=C(N2CCN(CCN3CCOC3=O)CC2)c2ccccc21` the same measures were 51 mg/kg, 39.4 mg/kg, 0.12 and 0.28.
As to `C[N+]1([O-])CCN(C2=Nc3ccccc3C(=CC#N)c3ccccc32)CC1`, the 50% effect level in the experiment listed under Mus musculus [1] (ED50) was put at a dose of 15.9 mg/kg. The Relative activity came out at 0.33 in the experiment filed under Mus musculus [2] and 0.89 in the experiment listed under Mus musculus [3].
As to `N#C/C=C1/c2ccccc2N=C(NCCN2CCCCC2)c2ccccc21`, the ED50 in the experiment listed under Mus musculus [1] is greater than 10 mg/kg. Moreover, the Relative activity in the experiment filed under Mus musculus [3] is listed as less than 1.41.
Regarding `N#C/C=C1/c2ccccc2N=C(N2CCOC(CO)C2)c2ccccc21` (stereo not drawn), the ED50 in the experiment filed under Mus musculus [1] is roughly 46.4 mg/kg; in the experiment listed under Mus musculus [4], greater than 46.4 mg/kg. Also, the Relative activity in the experiment listed under Mus musculus [2] is less than 0.1; in the experiment listed under Mus musculus [3] it was 0.3.
For the compound `CCN1CCN(C2=Nc3ccccc3C(=CC#N)c3ccccc32)CC1`, the Relative activity in the experiment filed under Rattus norvegicus [5] came out at 0.76. The figures for the median effective dose (ED50) in the experiment listed under Rattus norvegicus [6] and in the experiment listed under Oryctolagus cuniculus were 6.6 mg/kg and roughly 0.32 mg/kg, respectively.
For the compound `CCN(CC)CCNC1=Nc2ccccc2/C(=C/C#N)c2ccccc21`, the median effective dose (ED50) is greater than 100 mg/kg in the experiment listed under Mus musculus [1] and 5.72 mg/kg in the experiment filed under Mus musculus [4]. Moreover, the Relative activity in the experiment filed under Mus musculus [2] is recorded as 0.83; in the experiment listed under Mus musculus [3] it was less than 0.14.
For `CC1CN(C2=Nc3ccccc3/C(=C/C#N)c3ccccc32)CCN1C` (stereo not drawn) the same measures were 7.68 mg/kg, 8.08 mg/kg, 0.59 and 1.84.
For `CN1CCCN(C2=Nc3ccccc3/C(=C/C#N)c3ccccc32)CC1` the same measures were 5.49 mg/kg, greater than 21.5 mg/kg, less than 0.22 and 2.57.
With `CN1CCN(C2=Nc3ccccc3C(=CC#N)c3ccccc32)CC1`, the Relative activity in the experiment listed under Rattus norvegicus [5] was found to be 0.17. Also, the 50% effective dose (ED50) in the experiment filed under Rattus norvegicus [6] stood at 30 mg/kg; in the experiment listed under Oryctolagus cuniculus, 0.059 mg/kg.
As to `N#C/C=C1/c2ccccc2N=C(N2CCNCC2)c2ccccc21`, the ED50 amounted to 21.3 mg/kg in the experiment filed under Mus musculus [1] and 30.6 mg/kg in the experiment listed under Mus musculus [4]. Also, the values for the Relative activity in the experiment listed under Mus musculus [2] and in the experiment listed under Mus musculus [3] were 0.15 and 0.66, respectively.
For `CN1CCCC(COC2=Nc3ccccc3/C(=C/C#N)c3ccccc32)C1` (stereo not drawn) the same measures were 5.92 mg/kg, greater than 46.4 mg/kg, less than 0.1 and 2.38.
For `N#C/C=C1/c2ccccc2N=C(N2CCN(CCO)CC2)c2ccccc21` the same measures were roughly 68.1 mg/kg, 14.6 mg/kg, 0.32 and 0.21.
In the same order, the values of `Cc1ccc2c(c1)N=C(N1CCN(CCN3CCOC3=O)CC1)c1ccccc1/C2=C\C#N` are greater than 46.4 mg/kg, 9.56 mg/kg, 0.5 and less than 0.3.
For the compound `N#C/C=C1/c2ccccc2N=C(N2CCOCC2)c2ccccc21`, the median effective dose (ED50) in the experiment listed under Mus musculus [1] and in the experiment filed under Mus musculus [4] was greater than 100 mg/kg each time. The figures for the Relative activity in the experiment filed under Mus musculus [2] and in the experiment listed under Mus musculus [3] were less than 0.04 and less than 0.14, respectively.
In the experiment listed under Mus musculus [1], `C[N+]1([O-])CCN(C2=Nc3ccccc3/C(=C\C#N)c3ccccc32)CC1` returned an ED50 of 8.75 mg/kg. Moreover, the Relative activity came out at 0.04 in the experiment listed under Mus musculus [2] and 1.61 in the experiment listed under Mus musculus [3].
Take `N#C/C=C1/c2ccccc2N=C(NCCN2CCCC2)c2ccccc21`: the ED50 in the experiment filed under Mus musculus [1] is greater than 100 mg/kg; in the experiment listed under Mus musculus [4], 4.96 mg/kg. In addition, the Relative activity is recorded as 0.96 in the experiment filed under Mus musculus [2] and less than 0.14 in the experiment listed under Mus musculus [3].
In the same order, the values of `N#C/C=C1/c2ccccc2N=C(N2CCC(O)(c3ccccc3)CC2)c2ccccc21` are greater than 100 mg/kg, greater than 46.4 mg/kg, less than 0.1 and less than 0.14.
As to `CN1CCN(CCNC2=Nc3ccccc3/C(=C/C#N)c3ccccc32)CC1`, the ED50 in the experiment filed under Mus musculus [1] was greater than 100 mg/kg; in the experiment listed under Mus musculus [4] it was 27.7 mg/kg. For the same compound, the Relative activity in the experiment filed under Mus musculus [2] is given as 0.17; in the experiment filed under Mus musculus [3] it was less than 0.14.
In the same order, the values of `Cc1ccc2c(c1)N=C(N1CC[N+](C)([O-])CC1)c1ccccc1/C2=C/C#N` are 31 mg/kg, 2.66 mg/kg, 1.78 and 0.45.
For `CCN1CCN(C2=Nc3ccccc3/C(=C\C#N)c3ccccc32)CC1`, the Relative activity in the experiment filed under Rattus norvegicus [5] is listed as less than 0.05. Besides, the 50% effective dose (ED50) in the experiment filed under Rattus norvegicus [6] is greater than 100 mg/kg.
With `CCN1CCN(C2=Nc3ccccc3/C(=C/C#N)c3ccccc32)CC1`, the ED50 in the experiment listed under Mus musculus [1] is greater than 21.5 mg/kg; in the experiment filed under Mus musculus [4] it was 2.79 mg/kg. For the same compound, the Relative activity was 1.7 in the experiment filed under Mus musculus [2] and less than 0.66 in the experiment listed under Mus musculus [3].
For `CCN1CCCC1CNC1=Nc2ccccc2/C(=C/C#N)c2ccccc21` (stereo not drawn) the same measures were greater than 100 mg/kg, 17.2 mg/kg, 0.28 and less than 0.14.
For `CN1CCCC(CNC2=Nc3ccccc3/C(=C/C#N)c3ccccc32)C1` (stereo not drawn) the same measures were roughly 46.4 mg/kg, greater than 100 mg/kg, less than 0.04 and 0.3.
